From PubChem
proKLK7 act: proKLK7 zymogen activators, primary screen, biochemical, fluorescence intensity. Kallikrein-7 (Homo sapiens), P49862. purified proKLK7, EDANS-DABCYL substrate fluorescence; 100% is mature enzyme control, 0% vehicle. activation, % at 7 µM. actives 0.9% (n = 370,000);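 active = activation above the mean of all tested compounds plus 3 SD, computed per campaign excluding outliers beyond control limits, cut at about 13% in these data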
CRFR2-BP antag: antagonists of CRF-BP/CRF-R2 complex, primary screen, cell-based, HEK293, calcium dye fluorescence, uHTS; actives 0.59% (n = 350,000); inhibition, % at 11.8 µM; CRF-induced calcium fluorescence; AID 588475, 2011;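 active = inhibition of the ligand-induced calcium signal above about 50% at the single tested concentration, limit read from the data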
DDE Tn7 FP inh: inhibitors of Tn7 peptide binding to fibrin DD(E), primary screen, biochemical, fluorescence polarization, human fibrin, Tn7 probe; Fibrinogen beta chain (Homo sapiens), P02675; FP displacement of FITC-Tn7 peptide from fibrin DD(E); 0% = median of compound wells per plate; inhibition, % at 8.3 µM; actives 0.13% (n = 370,000);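 active = inhibition above the mean of compounds falling within the control limits plus 3 SD of them, cut at about 14% in these data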
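Assay system: Human clot-derived fibrin DD(E) complex | Buffer or medium: Tris/NaCl/CaCl2 buffer, pH 7.8 | Repeats: One replicate per compound | Benchmarks: Aha-Tn7 high control | Measure: % inhibition scaled between sample-field median and high-control FP | Schedule: 10 min plus 3 h, room temperature | Signal: Fluorescence polarization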
Tn6 DDE FP: inhibitors of Tn6 peptide binding to fibrin DD(E), primary screen, biochemical, fluorescence polarization, human fibrin, Tn6 probe. Fibrin DD(E) TRITC-Tn6 fluorescence polarization displacement. inhibition, % at 8.3 µM. actives 0.21% (n = 370,000). AID 720509, 2013;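 active = inhibition above a per-campaign cutoff: mean of compounds within control limits plus 3 SD, cut at about 15% in these data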
CendR NRP1 mod: modulators of CendR peptide binding to NRP-1, primary screen, biochemical, fluorescence polarization, uHTS | Neuropilin-1 (Homo sapiens), O14786 | FAM-RPARPAR peptide binding to NRP-1 | inhibition, % at 25 µM | actives 0.85% (n = 360,000);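 active = inhibition or corrected inhibition above about 18%, plus a signal ratio from 0.5 to 1.5, limit read from the data, passing the limit was not always enough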
Target sequence (O14786 whole entry, looked up): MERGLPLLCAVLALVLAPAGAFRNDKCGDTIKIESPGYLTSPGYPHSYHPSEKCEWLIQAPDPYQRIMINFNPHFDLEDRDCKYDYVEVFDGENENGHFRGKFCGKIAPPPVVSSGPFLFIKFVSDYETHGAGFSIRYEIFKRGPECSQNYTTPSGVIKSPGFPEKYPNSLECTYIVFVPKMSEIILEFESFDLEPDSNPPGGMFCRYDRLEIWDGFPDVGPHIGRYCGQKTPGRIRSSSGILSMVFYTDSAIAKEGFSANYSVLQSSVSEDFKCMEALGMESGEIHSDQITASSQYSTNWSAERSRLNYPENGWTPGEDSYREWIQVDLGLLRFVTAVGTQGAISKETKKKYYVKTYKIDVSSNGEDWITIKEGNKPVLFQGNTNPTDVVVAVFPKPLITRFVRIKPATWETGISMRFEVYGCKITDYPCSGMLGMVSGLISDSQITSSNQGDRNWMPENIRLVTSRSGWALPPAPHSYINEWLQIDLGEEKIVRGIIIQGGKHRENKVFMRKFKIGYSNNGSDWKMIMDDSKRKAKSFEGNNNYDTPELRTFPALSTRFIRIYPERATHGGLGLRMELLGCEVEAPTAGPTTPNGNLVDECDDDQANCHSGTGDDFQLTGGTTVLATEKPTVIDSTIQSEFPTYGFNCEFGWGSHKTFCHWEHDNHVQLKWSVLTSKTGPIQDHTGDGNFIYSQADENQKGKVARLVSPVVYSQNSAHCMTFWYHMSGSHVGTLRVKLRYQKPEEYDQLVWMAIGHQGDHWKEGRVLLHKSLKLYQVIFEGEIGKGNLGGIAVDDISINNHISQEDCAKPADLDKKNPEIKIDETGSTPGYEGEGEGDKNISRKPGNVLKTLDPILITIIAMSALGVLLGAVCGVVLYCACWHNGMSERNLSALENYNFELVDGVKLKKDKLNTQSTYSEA
CRFR2-BP ag: agonists of CRF-BP/CRF-R2 complex, primary screen, cell-based, HEK293, calcium dye fluorescence, uHTS. actives 0.46% (n = 350,000). calcium dye fluorescence (FLIPR); percent of saturating CRF peptide response. activation, % at 13.2 µM. CRF-binding protein / CRF receptor 2 complex (human);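 active = activation of at least 50%, plus an integration ratio under a set limit after plate pattern correction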
A number is an active result; – = inactive; · = no result shown. Hits are enriched below; roughly 2.9% of the tested compounds scored in any of these assays.

SMILES	proKLK7 act	CRFR2-BP antag	DDE Tn7 FP inh	Tn6 DDE FP	CendR NRP1 mod	CRFR2-BP ag
O=S(=O)(NC1CCCC1)c1ccc(S(=O)(=O)NC2CCCC2)cc1	–	–	–	–	–	56
c1ccc(-c2nc3nonc3nc2-c2ccccc2)cc1	–	54	–	–	–	–
COc1cccc(CNC(=O)[C@H]2CCCN2C(=O)[C@H]2CCCN2C(=O)c2cccc(OC)c2)c1	–	·	–	–	·	·
COc1ccc(CNC(=O)C2=C(C)C(=O)OC23CCC(C)CC3)cc1 (stereo not drawn)	–	–	–	–	–	–
COc1cccc(N2CCN(S(=O)(=O)c3c(C)[nH]c(C)c3C(=O)N3CCCC3)CC2)c1	–	120	–	–	–	–
COc1cccc(CNC(=O)Cn2c(-c3ccccc3)cc(C(C)=O)c2C)c1OC	–	·	–	–	·	·
CCOC(=O)CN1C(=O)[C@]2(OCCC=C[C@H]2C)c2ccccc21	–	·	–	–	·	·
COc1ccc(C(=O)N2CCC(C)(C(=O)NS(=O)(=O)C3CC3)C2)cc1F (stereo not drawn)	–	·	–	–	22	·
O=C(Nc1ccccc1)Nc1ccc(O)c2ccccc12	·	70.1	·	·	·	–
COc1ccc(OC)c(S(=O)(=O)NCC2CCN(C(=O)C(=O)c3cc4ccccc4o3)CC2)c1	–	·	–	–	·	·
Cc1ccc(NC(=O)C2CC3CCC2C3)c(C)c1 (stereo not drawn)	·	·	–	–	·	·
CCCN(CC1CC1)c1cc2c(c3c1ccn3C)C1CCC2O1 (stereo not drawn)	–	·	–	–	21.6	·
COc1ccccc1-c1cc(C(=O)NN)[nH]n1	–	57	–	–	–	–
COc1cc(OC)c(OC)cc1/C=C1\CCC/C(=C\c2cc(OC)c(OC)cc2OC)C1=O	–	–	–	–	–	–
O=C(CSc1nc2ccccc2c(=O)n1Cc1ccco1)c1ccccc1	–	–	–	–	–	–
C[C@H](O)[C@@H]1CN2CCc3c([nH]c4c(-c5ccc6c(c5)OCO6)cccc34)[C@@H]2C[C@@H]1N(C)C(=O)c1ccccc1F	–	·	–	–	·	·
COC(=O)[C@]12C[C@H](CC(=O)NCc3cccs3)C(=O)N(Cc3ccco3)C1=C[C@H](COCc1ccccc1)O[C@@H]2C	–	·	–	–	·	·
CSCC[C@H](NC(=O)OC(C)(C)C)c1nnc(SCc2cccc(F)c2)o1	–	–	–	–	–	–
Cc1ccc(S(=O)(=O)NCC(=O)OCc2cc(=O)oc3cc(C)ccc23)cc1	–	–	–	–	–	–
CCN=C1S/C(=C\c2cn(CC)c3ccccc23)C(=O)N1CC	–	–	–	–	–	–
Cc1sc(-c2ccccn2)nc1OC(=O)c1ccc(Cl)cc1	–	–	–	–	–	–
COC(=O)C1CSc2[nH]c(=O)sc2C1c1ccc(O)c(OC)c1 (stereo not drawn)	–	77.3	–	–	–	–
COc1cc(/C=C2/CC/C(=C/c3ccc(O)c(OC)c3)C2=O)ccc1O	–	–	–	–	–	167.3
COC(=O)[C@H](C(C)C)N1CCc2nnn(Cc3ccc(C)cc3)c2-c2cc(F)ccc2S1(=O)=O	–	·	–	–	·	·
CCN1CCN(c2nc3c(c(=O)[nH]c(=O)n3C)n2Cc2ccccc2F)CC1	–	–	–	–	30	–
SMILES	proKLK7 act	CRFR2-BP antag	DDE Tn7 FP inh	Tn6 DDE FP	CendR NRP1 mod	CRFR2-BP ag
Cc1cccc(Cn2cc(COC(=O)Nc3ccc(F)cc3)nn2)c1	–	·	–	–	·	·
CCOc1ccc(NS(=O)(=O)c2ccc(NC(=O)[C@@H]3CCCC[C@@H]3C(=O)O)cc2)cc1	–	–	–	–	–	189
CCCC(=O)OCCNc1cc(Sc2nccn2C)c2nonc2c1[N+](=O)[O-]	–	52	–	–	–	–
COc1cc(F)c(C2=CC(=O)C[C@H](c3ccc4c(c3)OCO4)C2)cc1F	–	–	–	–	–	–
CCOC(=O)C1Nc2ccc(OC(F)(F)F)cc2C2C=CCC12 (stereo not drawn)	–	–	–	–	–	–
Cc1ccc(S(=O)(=O)N[C@H](C(=O)Oc2ccc3c(C(F)(F)F)cc(=O)oc3c2)c2ccccc2)cc1	·	–	·	·	–	69
C[C@H](NC(=O)c1nc[nH]c1C(=O)NCCCCCNC(=O)OC(C)(C)C)c1ccccc1	–	–	–	–	28	–
COc1ccc(CNC(=O)C[C@H]2C[C@H](C(=O)N(C(C)C)C(C)C)[C@@]3(C)c4[nH]c5ccc(Cl)cc5c4CCN3C2=O)cc1OC	–	–	–	–	–	–
CCc1ccc(OCC(=O)c2c(O)c3ccccc3oc2=O)cc1	–	–	–	–	–	–
CC[C@@H](CCCc1ccc(F)cc1)CN(Cc1ccc(OC)cc1)S(=O)(=O)c1ccc(C)cc1	–	·	–	–	·	·
CC(OC(=O)c1cccc(S(=O)(=O)Nc2cccc(C(F)(F)F)c2)c1)C(=O)Nc1ccc2c(c1)OCCO2 (stereo not drawn)	–	–	–	–	31	–
O=C(O)c1ccccc1C(=O)NCc1cccnc1	–	–	–	–	–	–
CCCCOCCCNC(=O)C[C@H]1C[C@@]2(C(=O)OC)C(=C[C@H](C(C)(C)C)O[C@@H]2C)N(Cc2ccc(Cl)cc2Cl)C1=O	–	·	–	–	·	·
Nc1cc(Oc2ccc(Cl)cc2Cl)nc(N)n1	–	–	–	–	–	–
CSCCC(NS(=O)(=O)c1ccc2c(c1)OCCO2)C(=O)N(C)Cc1ccc(C)cc1 (stereo not drawn)	–	–	–	–	36.7	–
CCSc1nsc(NC(=O)Nc2cccc(F)c2)n1	–	–	–	–	–	52
CN(C)c1ccc(C=C2SC(=S)NC2=O)cc1	–	–	–	–	–	132
CC(=O)Nc1ccc(C(=O)Nc2cccc(S(=O)(=O)N(C)c3ccccc3)c2)cc1	–	–	–	–	26	–
CCOc1ccc(C(=O)COC(=O)c2nn(CC)c(=O)c3ccccc23)cc1	–	–	–	–	18.9	–
Cc1cc2c(=Cc3ccc(N(C)C)cc3)c3ccccc3n2[n+]1C	–	108.5	–	–	–	–
